pIC50: −log10 of the molar value.
How the values were obtained:
[1] = molecular target: T1, Mitogen-activated protein kinase kinase kinase 11 (Homo sapiens, UniProt Q16584); assay: Inhibition of GST-fused human MLK3 at 1 uM
Procedure, shortened: (§1)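 Baculovirus-expressed GST fusions of human MLK1 or MLK3 kinase domain (50 ng MLK1, 100 ng MLK3), myelin basic protein substrate at 500 µg/mL.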
Target sequence in this assay (Q16584 whole entry, looked up, the tested form may be a part): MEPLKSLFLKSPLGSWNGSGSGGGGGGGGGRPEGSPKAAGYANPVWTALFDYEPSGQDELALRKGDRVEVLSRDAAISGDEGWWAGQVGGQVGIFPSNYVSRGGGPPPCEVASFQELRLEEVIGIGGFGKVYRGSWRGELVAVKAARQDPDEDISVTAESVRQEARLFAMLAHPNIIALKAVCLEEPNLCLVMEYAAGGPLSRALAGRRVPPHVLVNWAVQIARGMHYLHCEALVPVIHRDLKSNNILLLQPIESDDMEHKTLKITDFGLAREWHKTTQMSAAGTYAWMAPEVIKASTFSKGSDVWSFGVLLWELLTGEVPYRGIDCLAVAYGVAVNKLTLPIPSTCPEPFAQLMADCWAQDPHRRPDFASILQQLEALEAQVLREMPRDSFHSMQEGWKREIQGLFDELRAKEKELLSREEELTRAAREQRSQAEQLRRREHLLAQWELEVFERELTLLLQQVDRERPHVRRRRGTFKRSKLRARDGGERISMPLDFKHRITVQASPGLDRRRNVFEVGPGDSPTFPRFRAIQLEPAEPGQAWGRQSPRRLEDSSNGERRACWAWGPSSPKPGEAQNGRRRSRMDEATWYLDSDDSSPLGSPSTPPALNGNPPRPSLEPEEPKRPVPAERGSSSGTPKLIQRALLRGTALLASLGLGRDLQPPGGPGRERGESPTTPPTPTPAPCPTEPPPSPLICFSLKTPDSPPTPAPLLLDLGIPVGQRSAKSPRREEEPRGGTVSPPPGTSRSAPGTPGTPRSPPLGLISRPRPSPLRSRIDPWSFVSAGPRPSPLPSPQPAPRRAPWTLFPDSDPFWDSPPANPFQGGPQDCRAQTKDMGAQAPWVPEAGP

[2] = molecular target: T2, Mitogen-activated protein kinase kinase kinase 9 (Homo sapiens, UniProt P80192); assay: Inhibition of GST-fused human MLK1 at 1 uM; procedure, shortened: as §1
Target sequence in this assay (P80192 whole entry, looked up, the tested form may be a part): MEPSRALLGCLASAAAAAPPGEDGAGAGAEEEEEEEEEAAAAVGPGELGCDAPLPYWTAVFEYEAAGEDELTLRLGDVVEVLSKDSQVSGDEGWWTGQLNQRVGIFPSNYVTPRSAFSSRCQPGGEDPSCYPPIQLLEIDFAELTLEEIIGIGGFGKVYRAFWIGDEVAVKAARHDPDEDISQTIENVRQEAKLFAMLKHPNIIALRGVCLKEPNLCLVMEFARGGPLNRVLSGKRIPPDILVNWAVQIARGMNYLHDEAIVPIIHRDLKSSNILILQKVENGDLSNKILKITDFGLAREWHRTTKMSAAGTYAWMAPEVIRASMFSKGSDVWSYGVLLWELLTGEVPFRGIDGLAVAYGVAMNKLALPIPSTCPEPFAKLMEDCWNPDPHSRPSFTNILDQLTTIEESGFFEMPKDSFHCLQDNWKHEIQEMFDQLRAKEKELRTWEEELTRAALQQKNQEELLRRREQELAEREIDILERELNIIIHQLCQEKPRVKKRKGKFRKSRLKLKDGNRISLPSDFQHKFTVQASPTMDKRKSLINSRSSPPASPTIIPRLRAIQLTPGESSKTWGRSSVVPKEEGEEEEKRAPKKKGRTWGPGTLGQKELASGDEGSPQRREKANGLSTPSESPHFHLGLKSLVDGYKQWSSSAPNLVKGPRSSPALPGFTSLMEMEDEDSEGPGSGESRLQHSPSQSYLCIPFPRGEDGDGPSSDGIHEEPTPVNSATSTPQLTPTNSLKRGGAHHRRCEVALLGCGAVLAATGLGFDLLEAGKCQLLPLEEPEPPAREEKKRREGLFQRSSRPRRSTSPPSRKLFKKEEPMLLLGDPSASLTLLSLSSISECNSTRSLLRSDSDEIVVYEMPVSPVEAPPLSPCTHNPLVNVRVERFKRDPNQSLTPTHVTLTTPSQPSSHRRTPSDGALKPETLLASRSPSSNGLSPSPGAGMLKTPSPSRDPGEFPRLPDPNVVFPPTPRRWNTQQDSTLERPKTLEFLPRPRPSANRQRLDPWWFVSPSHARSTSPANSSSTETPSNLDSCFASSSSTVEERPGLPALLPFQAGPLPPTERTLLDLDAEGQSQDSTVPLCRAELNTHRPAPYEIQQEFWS

[3] = molecular target: T2, Mitogen-activated protein kinase kinase kinase 9; assay: Inhibition of GST-fused human MLK1 expressed in CHO cells assessed as MKK4 phosphorylation; assay type: cell-based
Procedure, shortened: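 CHO cells transfected with MLK1 plus dominant-negative MKK4 cDNA; phospho-MKK4 quantified by ELISA; IC50 derived.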
Target sequence in this assay (P80192 whole entry, the tested form may be a part): as the sequence (P80192 whole entry, looked up, the tested form may be a part) above

[4] = molecular target: T2, Mitogen-activated protein kinase kinase kinase 9; assay: Inhibition of GST-fused human MLK1
Procedure, shortened: (§2)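 GST fusions of human MLK kinase domains from baculovirus (50 ng MLK1_KD, 150 ng MLK2_KD/LZ, 100 ng MLK3_KD), substrate 500 µg/mL myelin basic protein. Buffer 20 mM Hepes pH 7.2, 5 mM EGTA, 15 mM MgCl2, 1 mM DTT, 25 mM β-glycerophosphate, 0.1% BSA, 2% DMSO.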
Target sequence in this assay (P80192 whole entry, the tested form may be a part): as the sequence (P80192 whole entry, looked up, the tested form may be a part) above

[5] = molecular target: T1, Mitogen-activated protein kinase kinase kinase 11; assay: Inhibition of GST-fused human MLK3; procedure, shortened: as §2
Target sequence in this assay (Q16584 whole entry, the tested form may be a part): as the sequence (Q16584 whole entry, looked up, the tested form may be a part) above

SMILES	inhibition [1] [%]	inhibition [2] [%]	pIC50 [3]	pIC50 [4]	pIC50 [5]
O=C1NCc2c1c1c(c3c2c2ccccc2n3CCO)CCc2cc(OCCO)ccc2-1	46				
O=C1NCc2c1c1c(c3c2c2ccccc2n3CCO)CCc2cc(OC3CCCCC3)ccc2-1	4	35			
CC(C)Oc1ccc2c(c1)CCc1c-2c2c(c3c1[nH]c1ccccc13)CNC2=O			6.71	7.18	6.80
COc1ccc2c(c1)CCc1c-2c2c(c3c1[nH]c1ccccc13)CNC2=O				6.73	6.56
N#CCCCOc1ccc2c(c1)CCc1c-2c2c(c3c4ccccc4n(CCO)c13)CNC2=O	46	58			
O=C1NCc2c1c1c(c3c2c2ccccc2n3CCO)CCc2ccccc2-1		14			6.00
O=C1NCc2c1c1c(c3c2c2ccccc2n3CCO)CCc2cc(OC3CCCC3)ccc2-1	32		6.46	7.31	
O=C1NCc2c1c1c(c3c2c2ccccc2n3CCO)CCc2cc(OCCOCc3ccccc3)ccc2-1	0	9			
O=C1NCc2c1c1c(c3c2c2ccccc2n3CCO)CCc2cc(O)ccc2-1	30	32			
